Key:
[1] = biological target: T1, Receptor-type tyrosine-protein kinase FLT3 (Homo sapiens, UniProt P36888); test: Inhibition of FLT3 by time resolved fluorescence method
T1 sequence (P36888 whole entry): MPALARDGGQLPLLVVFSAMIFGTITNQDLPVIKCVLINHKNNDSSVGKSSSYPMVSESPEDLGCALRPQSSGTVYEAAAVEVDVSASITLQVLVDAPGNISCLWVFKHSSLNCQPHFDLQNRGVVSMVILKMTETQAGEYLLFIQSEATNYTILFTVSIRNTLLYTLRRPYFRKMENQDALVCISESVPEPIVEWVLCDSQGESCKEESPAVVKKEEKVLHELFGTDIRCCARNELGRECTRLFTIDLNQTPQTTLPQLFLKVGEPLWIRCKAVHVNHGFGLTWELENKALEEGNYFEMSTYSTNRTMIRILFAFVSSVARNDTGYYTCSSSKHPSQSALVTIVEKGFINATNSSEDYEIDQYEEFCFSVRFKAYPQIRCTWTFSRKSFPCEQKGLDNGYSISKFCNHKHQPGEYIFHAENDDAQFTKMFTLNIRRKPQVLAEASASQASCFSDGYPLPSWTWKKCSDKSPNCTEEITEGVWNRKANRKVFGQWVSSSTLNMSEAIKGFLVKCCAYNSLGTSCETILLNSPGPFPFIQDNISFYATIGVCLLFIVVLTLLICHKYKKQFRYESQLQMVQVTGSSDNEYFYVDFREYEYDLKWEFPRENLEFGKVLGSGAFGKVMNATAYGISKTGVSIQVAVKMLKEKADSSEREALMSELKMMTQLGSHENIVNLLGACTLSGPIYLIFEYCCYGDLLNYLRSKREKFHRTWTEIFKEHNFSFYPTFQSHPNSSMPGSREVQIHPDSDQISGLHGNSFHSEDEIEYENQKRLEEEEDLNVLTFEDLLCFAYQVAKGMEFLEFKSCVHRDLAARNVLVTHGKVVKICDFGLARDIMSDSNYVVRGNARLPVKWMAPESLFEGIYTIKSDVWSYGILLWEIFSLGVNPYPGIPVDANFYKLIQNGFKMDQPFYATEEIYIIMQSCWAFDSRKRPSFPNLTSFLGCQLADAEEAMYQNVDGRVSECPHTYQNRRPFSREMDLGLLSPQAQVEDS

[2] = AUC in iv dosed Sprague-Dawley rat; format: ADME, organism-based; conditions: plasma
In short: (§1)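 Overnight-fasted male SD rats got a single intravenous or oral dose, n = 3 per route. Vehicle was 10% N-methyl-2-pyrrolidone, 20% cremophor EL, 70% phosphate-buffered saline. Plasma was prepared from blood by centrifugation, stored at -80 °C and assayed by LC/MS/MS. Parameters came from noncompartmental analysis and are means of three animals.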

MV4-11 [3] = test: Antitumor activity against human MV4-11 cells xenografted in BALB/c mouse assessed as inhibition of tumor growth at 50 mg/kg, po bid for 14 days measured on day 30; format: functional
In short: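 Female BALB/c nude mice, 6-8 weeks old, were implanted s.c. in the right flank with 1 × 10⁷ MV4-11 cells. Dosing began at tumor size 200-300 mm³, with four mice per group randomized. Treatment was 50 mg/kg oral gavage b.i.d. for 14 days (day 16 to 29) in 10% NMP/20% Cremophor EL/70% saline vehicle. Calipers gave tumor volume = 0.5 × length × width².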

[4] = Tmax in po dosed Sprague-Dawley rat; format: ADME, organism-based; conditions: in vivo; in short: as §1
Rattus norvegicus [5] = test: Volume of distribution at steady state in iv dosed Sprague-Dawley rat; format: ADME, organism-based; conditions: in vivo; in short: as §1
[6] = biological target: Platelet-derived growth factor receptor beta (Homo sapiens, UniProt P09619); test: Inhibition of PDGFRbeta autophosphorylation by cell based Western blot analysis
Sequence of Platelet-derived growth factor receptor beta (P09619 whole entry): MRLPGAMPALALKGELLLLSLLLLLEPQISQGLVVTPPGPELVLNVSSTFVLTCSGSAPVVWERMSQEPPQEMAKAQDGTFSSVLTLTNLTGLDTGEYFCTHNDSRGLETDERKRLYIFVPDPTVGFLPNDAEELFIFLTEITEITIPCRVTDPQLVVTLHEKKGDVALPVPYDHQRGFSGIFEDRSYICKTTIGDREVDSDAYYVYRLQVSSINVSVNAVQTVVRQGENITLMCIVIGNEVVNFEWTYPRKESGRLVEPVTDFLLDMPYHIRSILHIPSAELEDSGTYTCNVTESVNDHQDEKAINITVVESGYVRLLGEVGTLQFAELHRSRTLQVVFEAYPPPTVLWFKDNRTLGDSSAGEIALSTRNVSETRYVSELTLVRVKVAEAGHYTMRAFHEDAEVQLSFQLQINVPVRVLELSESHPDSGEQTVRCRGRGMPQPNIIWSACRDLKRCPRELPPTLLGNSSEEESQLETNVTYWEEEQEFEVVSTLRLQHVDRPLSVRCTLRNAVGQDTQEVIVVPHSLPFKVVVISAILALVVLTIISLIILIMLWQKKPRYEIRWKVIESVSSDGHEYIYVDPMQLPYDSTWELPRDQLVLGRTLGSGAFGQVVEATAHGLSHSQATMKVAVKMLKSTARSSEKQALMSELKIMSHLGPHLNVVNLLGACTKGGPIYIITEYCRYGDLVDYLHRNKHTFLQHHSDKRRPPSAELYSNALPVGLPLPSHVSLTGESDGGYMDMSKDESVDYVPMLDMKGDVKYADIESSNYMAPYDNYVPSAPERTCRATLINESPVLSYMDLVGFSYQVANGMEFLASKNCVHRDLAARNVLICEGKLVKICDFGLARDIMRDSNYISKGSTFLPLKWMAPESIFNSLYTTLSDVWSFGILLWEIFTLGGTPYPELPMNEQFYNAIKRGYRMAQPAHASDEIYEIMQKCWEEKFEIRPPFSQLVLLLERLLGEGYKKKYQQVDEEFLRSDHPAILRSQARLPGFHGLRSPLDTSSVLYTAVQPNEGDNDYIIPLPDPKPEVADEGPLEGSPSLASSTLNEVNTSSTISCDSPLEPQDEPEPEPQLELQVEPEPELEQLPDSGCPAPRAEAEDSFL

[7] = AUC in po dosed Sprague-Dawley rat; format: ADME, organism-based; conditions: plasma; in short: as §1
[8] = biological target: Vascular endothelial growth factor receptor 2 (Homo sapiens, UniProt P35968); test: Inhibition of KDR autophosphorylation in HUVEC by Western blot analysis; format: cell-based
Sequence of Vascular endothelial growth factor receptor 2 (P35968 whole entry): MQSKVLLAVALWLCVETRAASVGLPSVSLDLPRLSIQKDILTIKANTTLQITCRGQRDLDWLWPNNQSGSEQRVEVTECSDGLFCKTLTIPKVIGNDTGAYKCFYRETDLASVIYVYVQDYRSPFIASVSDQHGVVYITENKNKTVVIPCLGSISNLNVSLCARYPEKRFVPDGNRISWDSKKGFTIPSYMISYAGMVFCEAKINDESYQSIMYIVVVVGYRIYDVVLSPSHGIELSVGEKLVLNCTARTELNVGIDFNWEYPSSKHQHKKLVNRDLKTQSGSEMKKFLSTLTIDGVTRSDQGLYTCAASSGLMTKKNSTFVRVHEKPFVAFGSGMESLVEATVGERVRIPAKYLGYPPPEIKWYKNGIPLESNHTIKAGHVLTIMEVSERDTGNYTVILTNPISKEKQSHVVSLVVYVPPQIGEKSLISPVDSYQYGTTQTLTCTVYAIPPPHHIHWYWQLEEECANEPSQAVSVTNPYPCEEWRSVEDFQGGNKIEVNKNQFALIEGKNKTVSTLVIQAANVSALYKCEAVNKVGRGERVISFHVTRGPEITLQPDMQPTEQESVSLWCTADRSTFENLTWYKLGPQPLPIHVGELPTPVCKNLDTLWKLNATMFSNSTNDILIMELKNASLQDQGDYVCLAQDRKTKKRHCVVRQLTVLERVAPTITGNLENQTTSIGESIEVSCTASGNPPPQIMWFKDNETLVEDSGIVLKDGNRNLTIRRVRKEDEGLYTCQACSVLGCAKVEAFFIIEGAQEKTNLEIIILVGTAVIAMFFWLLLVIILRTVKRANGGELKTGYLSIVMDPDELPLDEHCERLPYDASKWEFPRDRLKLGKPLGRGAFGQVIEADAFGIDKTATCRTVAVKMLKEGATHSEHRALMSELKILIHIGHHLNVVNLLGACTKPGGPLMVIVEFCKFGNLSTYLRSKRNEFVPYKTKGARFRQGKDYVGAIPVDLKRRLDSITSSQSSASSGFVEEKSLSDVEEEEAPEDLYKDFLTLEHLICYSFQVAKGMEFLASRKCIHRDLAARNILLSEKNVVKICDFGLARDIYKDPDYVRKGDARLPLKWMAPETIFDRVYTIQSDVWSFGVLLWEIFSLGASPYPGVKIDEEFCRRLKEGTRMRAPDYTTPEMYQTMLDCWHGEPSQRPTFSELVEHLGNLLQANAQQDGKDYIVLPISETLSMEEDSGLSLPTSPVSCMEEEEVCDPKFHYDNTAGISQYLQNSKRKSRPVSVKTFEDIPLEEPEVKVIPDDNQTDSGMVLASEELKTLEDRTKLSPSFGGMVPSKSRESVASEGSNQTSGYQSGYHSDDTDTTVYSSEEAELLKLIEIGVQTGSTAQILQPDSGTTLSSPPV

[9] = biological target: T1, Receptor-type tyrosine-protein kinase FLT3; test: Inhibition of FLT3 autophosphorylation in human RS4-11 cells by Western blot analysis; format: cell-based
[10] = Cmax in po dosed Sprague-Dawley rat; format: ADME, organism-based; design: route oral; conditions: in vivo; in short: as §1
[11] = Oral bioavailability in Sprague-Dawley rat; format: ADME, organism-based; conditions: in vivo; in short: as §1
[12] = biological target: Receptor-type tyrosine-protein kinase FLT3 (Homo sapiens, UniProt P36888, ITD); test: Inhibition of FLT3-ITD autophosphorylation in human MV4-11 cells by Western blot analysis; format: cell-based
In short: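 Cells were plated at 2-5 × 10⁵ per well and stimulated with the receptor ligand: SCF for c-Kit, VEGF-162 for KDR, FL for FLT-3. Blots were probed with anti-phosphotyrosine PY99 and reprobed with antibodies to c-Kit, KDR or FLT-3.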

Rattus norvegicus [13] = test: Elimination half life in iv dosed Sprague-Dawley rat; format: ADME, organism-based; conditions: in vivo; in short: as §1
[14] = biological target: Mast/stem cell growth factor receptor Kit (Homo sapiens, UniProt P10721); test: Inhibition of c-Kit autophosphorylation in human Kasumi-1 cells by Western blot analysis; format: cell-based
Sequence of Mast/stem cell growth factor receptor Kit (P10721 whole entry): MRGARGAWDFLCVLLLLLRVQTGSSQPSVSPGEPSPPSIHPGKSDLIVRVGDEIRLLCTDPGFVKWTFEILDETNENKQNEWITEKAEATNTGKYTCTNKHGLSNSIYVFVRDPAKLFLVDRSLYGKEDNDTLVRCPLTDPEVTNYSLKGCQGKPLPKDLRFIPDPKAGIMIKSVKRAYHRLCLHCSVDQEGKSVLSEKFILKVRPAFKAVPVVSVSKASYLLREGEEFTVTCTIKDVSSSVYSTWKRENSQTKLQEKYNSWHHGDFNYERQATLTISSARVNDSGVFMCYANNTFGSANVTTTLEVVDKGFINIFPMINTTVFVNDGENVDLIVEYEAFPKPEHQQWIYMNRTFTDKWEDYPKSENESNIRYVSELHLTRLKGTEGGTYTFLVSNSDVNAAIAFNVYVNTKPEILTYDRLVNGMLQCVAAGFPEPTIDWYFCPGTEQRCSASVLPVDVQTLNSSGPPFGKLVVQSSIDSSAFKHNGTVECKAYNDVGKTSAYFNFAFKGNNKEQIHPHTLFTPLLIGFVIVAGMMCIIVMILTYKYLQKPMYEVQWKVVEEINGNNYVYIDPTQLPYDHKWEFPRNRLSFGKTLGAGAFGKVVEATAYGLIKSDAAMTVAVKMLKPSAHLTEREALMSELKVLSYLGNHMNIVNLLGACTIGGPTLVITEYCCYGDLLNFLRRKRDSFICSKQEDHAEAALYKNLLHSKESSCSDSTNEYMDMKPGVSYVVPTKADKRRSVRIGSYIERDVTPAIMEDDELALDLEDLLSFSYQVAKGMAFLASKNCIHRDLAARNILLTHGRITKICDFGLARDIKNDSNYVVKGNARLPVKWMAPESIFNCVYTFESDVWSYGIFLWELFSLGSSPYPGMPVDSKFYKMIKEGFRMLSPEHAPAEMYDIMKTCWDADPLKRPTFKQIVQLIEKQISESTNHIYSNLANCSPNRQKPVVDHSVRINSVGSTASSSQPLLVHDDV

MV4-11 [15] = test: Cytotoxicity against human MV4-11 cells by MTT assay

Compound | IC50 [1] [nM] | other results
Cc1cc(/C=C2\C(=O)Nc3ccc(F)c(F)c32)c2ccccc(OCCCN(C)C)c1-2 | 5 | –
Cc1cc(/C=C2\C(=O)Nc3ccc(F)cc32)c2ccccc(OCCN3CCOCC3)c1-2 | 19 | –
Cc1ccc2c(c1)/C(=C/c1ccc3cccccc1-3)C(=O)N2 | > 1000 | –
Cc1cc(/C=C2\C(=O)Nc3ccccc32)c2cccccc1-2 | > 1000 | –
O=C1Nc2ccc(Br)cc2/C1=C\c1ccc2cccccc1-2 | > 1000 | –
Cc1cc(/C=C2/C(=O)Nc3ccc(F)cc32)c2ccccc(OCCCN(C)C)c1-2 | 25 | –
Cc1cc(/C=C2\C(=O)Nc3ccc(F)cc32)c2ccccc(OCCCN(C)C)c1-2 | 12 | –
Cc1cc(/C=C2\C(=O)Nc3ccc(F)cc32)c2ccccc(OCCN3CCC(N(C)C)CC3)c1-2 | 18 | –
Cc1cc(/C=C2\C(=O)Nc3ccc(F)cc32)c2ccccc(OCCCN3CCOCC3)c1-2 | 224 | –
Cc1cc(/C=C2\C(=O)Nc3ncccc32)c2ccccc(OCCCN(C)C)c1-2 | 1460 | –
Cc1cc(/C=C2/C(=O)Nc3ccccc32)c2cccccc1-2 | > 1000 | –
Cc1cc(/C=C2\C(=O)Nc3ncc(Br)cc32)c2ccccc(OCCCN3CCOCC3)c1-2 | 86 | –
O=C1Nc2ccc(F)cc2/C1=C/c1cc(F)c2cccccc1-2 | 23 | –
Cc1cc(/C=C2\C(=O)Nc3ncc(F)cc32)c2ccccc(OCCCN3CCOCC3)c1-2 | 90 | –
Cc1cc(/C=C2/C(=O)Nc3c(F)cccc32)c2ccccc(OCCCN(C)C)c1-2 | 177 | –
Cc1cc(/C=C2/C(=O)Nc3ccc(F)cc32)c2cccccc1-2 | 60 | –
Cc1cc(/C=C2\C(=O)Nc3ccc(F)cc32)c2cccccc1-2 | 128 | –
Cc1cc(/C=C2\C(=O)Nc3ccc(F)c(F)c32)c2ccccc(OCCCN3CCOCC3)c1-2 | 12 | –
O=C1Nc2ccc(Br)cc2/C1=C/c1ccc2cccccc1-2 | > 1000 | –

Now from value to compound, other results behind:

IC50 [1] [nM] | Compound | other results
> 1000 | O=C1Nc2ccc(F)cc2/C1=C/c1ccc2cccccc1-2 | –
30 | CCN(CC)CCCOc1ccccc2c(/C=C3/C(=O)Nc4ccc(F)cc43)cc(C)c1-2 | –
98 | Cc1cc(C=C2C(=O)Nc3ccc(F)cc32)c2ccccc(OCCN3CCC[C@H]3CO)c1-2 (mixture of isomers) | AUC [2]: 1410 ng·h/mL; inhibition in vivo at 50 mg/kg (MV4-11 [3]): 99%; Tmax [4]: 2 h; Vss/F (Rattus norvegicus [5]): 1.2324 L/kg; IC50 [6]: 28 nM; AUC [7]: 3220 ng·h/mL; IC50 [8]: 186 nM; IC50 [9]: 70 nM; Cmax [10]: 566 ng/mL; bioavailability [11]: 22.8%; IC50 [12]: 67 nM; t1/2 (Rattus norvegicus [13]): 1.8 h; IC50 [14]: 44 nM; IC50 (MV4-11 [15]): 87 nM
> 1000 | CN(C)S(=O)(=O)c1ccc2c(c1)/C(=C/c1ccc3cccccc1-3)C(=O)N2 | –
742 | Cc1cc(/C=C2/C(=O)Nc3cc(F)ccc32)c2ccccc(OCCCN(C)C)c1-2 | –
39 | CCN(CC)CCCOc1ccccc2c(/C=C3\C(=O)Nc4ccc(F)cc43)cc(C)c1-2 | –
14 | CCN(CC)CCCOc1ccccc2c(/C=C3\C(=O)Nc4ccc(F)c(F)c43)cc(C)c1-2 | –
470 | O=C1Nc2ccccc2C1=Cc1ccc2cccccc1-2 | –
17 | Cc1cc(/C=C2\C(=O)Nc3ccc(F)c(F)c32)c2ccccc(OCCCN3CCCCC3)c1-2 | –
